High-throughput results as filed in PubChem.
SIAE primary – human SIAE inhibition, primary screen; AID 1053197; Q9HAT2; inhibition, % at 9.66 µM; 370,000 compounds, 0.69% hits; SIAE FP-Rh probe binding, fluorescence polarization;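 active = inhibition above a cutoff: mean of compounds within the control limits plus 3 SD of those, cut at about 17% in these data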
Target sequence (Q9HAT2 whole entry, looked up): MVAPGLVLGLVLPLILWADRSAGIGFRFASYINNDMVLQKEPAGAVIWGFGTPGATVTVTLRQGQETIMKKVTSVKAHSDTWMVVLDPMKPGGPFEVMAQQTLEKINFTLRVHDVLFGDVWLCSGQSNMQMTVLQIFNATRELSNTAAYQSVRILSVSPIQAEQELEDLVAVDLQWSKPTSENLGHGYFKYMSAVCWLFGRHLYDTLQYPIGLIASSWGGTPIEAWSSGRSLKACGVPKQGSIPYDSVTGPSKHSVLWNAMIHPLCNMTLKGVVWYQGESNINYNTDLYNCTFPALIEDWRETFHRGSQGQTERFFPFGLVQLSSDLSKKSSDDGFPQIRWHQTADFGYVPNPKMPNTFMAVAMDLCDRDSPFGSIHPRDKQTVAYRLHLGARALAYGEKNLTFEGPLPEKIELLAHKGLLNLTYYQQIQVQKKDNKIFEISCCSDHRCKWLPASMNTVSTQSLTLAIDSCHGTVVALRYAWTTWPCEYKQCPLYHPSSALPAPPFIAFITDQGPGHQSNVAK
ABHD4 inh – ABHD4 (mouse) inhibition, primary FP screen; purified mABHD4, FP-Rh probe fluorescence polarization; inhibition, % at 8.92 µM; 370,000 compounds, 0.54% hits; AID 720543;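 active = inhibition exceeding the mean over every tested compound plus 3 SD, cut at about 30% in these data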
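Material: mouse ABHD4 enzyme, wild type; Benchmarks: S159A mutant high control, sample median low control; Buffer or medium: HEPES pH 7.0, NaCl, Pluronic buffer; Signal: fluorescence polarization; Read-out: percent inhibition of probe binding, normalized to plate controls; Timing: pre-incubation 45 min, probe exposure 60 min, at 25 °C; Dosing: 8.92 µM, single dose.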
HTRA1 inh – HTRA1 (human) protease inhibition; Q92743; recombinant HTRA1, FP-rhodamine activity-based probe, fluorescence polarization; inhibition, % at 5.96 µM; 340,000 compounds, 0.5% hits; AID 504803; in the data active = inhibition above about 36%
TCR-CD3 inh – inhibitors of human TCR-CD3 interaction | TAMRA-labeled TCR probe fluorescence, biochemical | 360,000 compounds, 0.37% hits | inhibition, % at 9.4 µM; in the data active = inhibition above about 19%;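 note: recombinant mutant TCR 2C K166C tagged with TAMRA read by polarization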
ARNT TACC3 PPI – disruptors of human ARNT/TACC3 interaction. 390,000 compounds, 0.66% hits. AlphaScreen His-ARNT PAS-B/GST-TACC3 binding, luminescence; TACC3 fragment carries E629A point mutation. inhibition, % at 9.99 µM. Q9Y6A5;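 active = mean inhibition of replicates at least 50% and at least half of replicates each reaching 50%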
ABHD4 confirm – confirmation of mouse ABHD4 inhibitors. AID 720658. purified mABHD4, FP-Rh probe fluorescence polarization. shares compounds with ABHD4 inh. 1,800 compounds, 55% hits. inhibition, % at 8.92 µM;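 active = mean inhibition across replicates above the hit cutoff set in the primary screen, cut at about 30% in these data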
Numbers stand for hits; . = inactive; / = no result shown. In the library only some 1.8% were active in any assay of this set; here they are far more common.

SMILES	SIAE primary	ABHD4 inh	HTRA1 inh	TCR-CD3 inh	ARNT TACC3 PPI	ABHD4 confirm
Cc1noc(C)c1S(=O)(=O)Nc1ccc2c(c1)CC(=O)N([C@H](C)CO)C[C@@H](C)[C@H](CN(C)CC1CCCCC1)O2	/	/	/	/	.	/
CCCOc1ccccc1-n1sc2c(c1=S)-c1cc(OC)cc3c1N(C(=O)C3=O)C2(C)C	.	34.6	.	.	.	60.1
Nc1ccc2cc3[nH]c4cc(N)ccc4c3nc2c1	.	36	.	.	.	72
O=C(c1ccco1)N1CCN(c2nc3ccccc3n3nnnc23)CC1	.	.	.	.	.	/
CCOC(=O)c1c(C)n(C)c2cc(Br)c(O)c(O)c12	.	30.1	.	.	.	.
CCOC(=O)c1c(C)nc2sccn12	.	.	.	.	.	/
CO[C@@H]1CN(C)C(=O)c2cc(NC(=O)c3cc(C)on3)ccc2OC[C@H](C)N(C(C)=O)C[C@H]1C	/	/	/	/	.	/
Cc1[nH]n(-c2ccccc2)c(=O)c1C(c1ccccc1[N+](=O)[O-])C(C#N)C#N (configuration not stated)	.	42	.	.	.	38
COc1cc(/C=N/NC(=O)CCN2CCN(Cc3ccccc3)CC2)cc(OC)c1OC	.	.	.	.	.	/
CCNC(=O)C[C@@H]1CC[C@H]2[C@@H](COC[C@@H](O)CN2C(=O)Nc2c(C)noc2C)O1	/	/	/	/	.	/
O=C(N/N=C/c1c(O)n(-c2ccccc2Cl)c(=O)c2ccccc12)c1cccnc1	.	.	.	.	.	/
CCCCN(C)c1c(C)nc2ccc(C(=O)Nc3cc(-c4ccccc4)ccc3OC)cn12	.	40	/	.	/	56
COCC(=O)N1C[C@H]2[C@@H](c3ccccc31)[C@H](CO)N2Cc1ccccc1F	/	/	/	/	.	/
CO[C@H]1CN(C)C(=O)c2cc(NC(C)=O)ccc2OC[C@@H](C)N(C(=O)C2CCCCC2)C[C@@H]1C	/	/	/	/	.	/
CN(C)CC(=O)N1[C@H](C(=O)NC2CCCC2)[C@@H](CO)[C@@H]2Cn3c(ccc(-c4ccc(F)cc4)c3=O)[C@@H]21	/	/	/	/	.	/
Cc1nn(Cc2ccccc2)c2c1C(c1ccc(Cl)cc1)C(C#N)=C(N)O2 (configuration not stated)	.	34	.	.	.	.
CCC/C=N/Nc1nc2ccccc2s1	.	50.3	.	.	.	.
CCCCCOc1ccc(Br)cc1CSC(=N)N	.	40	.	.	.	49
Nc1[nH]n2c(=O)cc(-c3ccccc3)nc2c1N=Nc1ccc(S(N)(=O)=O)cc1	.	32.3	.	.	/	36.9
O=C(C[C@@H]1CC[C@H]2[C@@H](COC[C@@H](O)CN2C(=O)c2ccc(F)cc2)O1)Nc1nccs1	/	/	/	/	.	/
CCCCCNC(=O)C(c1ccncc1)n1c(=O)c(-c2ccco2)nc2ccccc21 (configuration not stated)	.	32.1	/	.	/	.
COc1cccc(-c2ccc3c(c2)O[C@@H](CN(C)C)[C@H](C)CN([C@@H](C)CO)S3(=O)=O)c1	/	/	/	/	.	/
CC(C)NC(=O)N1[C@@H](CO)[C@@H]2c3ccccc3N(C(=O)Nc3ccccc3)C[C@@H]21	/	/	/	/	.	/
COc1cc(/C=C2/C(=O)NN(c3cccc(Cl)c3)C2=O)cc(OC)c1O	.	36	.	.	.	.
O=C1C(=O)c2ccccc2C(O)=C1CC=C(Cl)Cl	.	38	.	.	.	.
SMILES	SIAE primary	ABHD4 inh	HTRA1 inh	TCR-CD3 inh	ARNT TACC3 PPI	ABHD4 confirm
CN(Cc1ccccc1)N=Nc1nc[nH]c1C(N)=O	.	.	/	.	/	/
O=C(O)CCCN1C(=O)/C(=C/C=C/c2ccco2)SC1=S	.	43	.	.	.	.
O=C1/C(=C/c2ccco2)SC(=S)N1CCC(=O)N1CCCCC1CCO (configuration not stated)	.	30	.	.	.	.
CNC[C@@H]1OCCCC[C@H](C)Oc2ccc(NS(C)(=O)=O)cc2C(=O)N([C@@H](C)CO)C[C@H]1C	/	/	/	/	.	/
O=C(CN1CCN(c2ccc(O)cc2)CC1)Nc1cc(S(=O)(=O)N2CCCC2)ccc1Cl	.	.	.	.	.	/
Cn1c(/C=C/c2ccc(Cl)cc2)nc2ccccc2c1=O	.	57	.	.	.	.
O=C1COc2ccc(C(=O)COC(=O)c3ccco3)cc2N1	.	.	.	.	.	/
Cc1cc(NN=Cc2ccccn2)nc2ccccc12	.	42.6	/	.	/	.
Cc1cc(C)nc(OC(C(=O)O)C(OCCc2ccccc2)(c2ccc(F)cc2)c2ccc(F)cc2)n1 (configuration not stated)	.	39.9	.	.	.	42.6
Cc1nc2ccc(N)cc2s1	.	.	.	.	.	/
CC1=NN(c2ccccc2)C(=O)/C1=C/c1c(O)n(-c2ccc(F)cc2)[nH]c1=O	.	37	.	.	.	47
CC(C)(C)c1ccc(S(=O)(=O)Nc2noc3ccccc23)cc1	.	30.0	.	.	.	.
Nc1cc(N)cc(C(=O)c2ccccc2)c1	.	44.5	/	.	/	.
O=c1c(-c2ccco2)nc2ccccc2n1C(c1ccccn1)c1nc2ccccc2[nH]1 (configuration not stated)	.	38	/	.	/	.
CC(C)c1ccc(NC(=O)Nc2nc(C(N)C3CCCCC3)cs2)cc1 (configuration not stated)	.	31	/	.	/	32
CC(=O)N1CCN(c2ccc(NCc3ccc(Br)o3)cc2)CC1	.	38	.	.	.	.
CN(C)CCNc1ncnc2c1ncn2[C@H]1CN(Cc2ccc3c(c2)OCO3)C[C@@H](CO)O1	.	33.7	/	.	/	.
Cc1ccc(NC2=C/C(=N/S(=O)(=O)c3cccs3)c3ccccc3C2=O)cc1C	.	.	.	.	.	/
S=C(Nc1cccc2ccccc12)Nc1cccc2ccccc12	.	.	.	.	.	/
CC1OC2CC(=O)OC2C2=C1C(=O)c1c(O)cccc1C2=O (configuration not stated)	.	38	/	.	/	35
CCOC(=O)C1CCN(C2=C(NS(=O)(=O)c3ccc(Cl)cc3)C(=O)c3ccccc3C2=O)CC1	.	40.5	.	.	.	57.8
O=C(C[C@H]1CC[C@@H]2[C@H](COC[C@@H](O)CN2S(=O)(=O)c2cccc(F)c2)O1)Nc1ccc(-c2ccccc2)cc1	/	/	/	/	.	/
FC(F)(F)c1cnc(C(c2ccccc2)c2ncn[nH]2)c(Cl)c1 (configuration not stated)	.	.	.	.	.	/
CCc1cc(C(=O)N=Nc2c(O)[nH]c3ccc([N+](=O)[O-])cc23)c2ccccc2n1	.	40.4	.	.	/	41.4
CN(C)CC(=O)Nc1ccc2c(c1)[C@@H]1C[C@H](CC(=O)NCc3ccccc3F)O[C@@H](CO)[C@@H]1O2	/	/	/	/	.	/
CCNC(=O)Nc1ccc2c(c1)C(=O)N(C)[C@H]1CC[C@H](CC(=O)NCCOC)O[C@@H]1CO2	/	/	/	/	.	/
CCNc1sc(C(=O)c2cccs2)c(N)c1-c1nc2ccccc2s1	.	33	.	.	.	.
Cc1nc(NC(=O)COc2ccccc2)sc1C(=O)Nc1cccc(Cl)c1	.	43.4	.	.	/	32.8
